This note sets out measurements from ChEMBL document CHEMBL3112538, “Novel spirooxindole-pyrrolidine compounds: synthesis, anticancer and molecular docking studies” (2014).

Test [1] concerns A549. The experiment in a line: Cytotoxicity against human A549 cells assessed as growth inhibition at 25 ug/ml after 24 hrs by agarose gel electrophoresis. Format: functional, cell-based. The essentials:
(§1)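 A549 cells were exposed to compound for 24 h. 1 × 10^6 cells were pelleted, PBS-washed and lysed at 4 °C for 15 min in 10 mM Tris-HCl pH 7.4 with 10 mM EDTA and 0.5% Triton X-100. Supernatant was treated with proteinase K (60 °C, 60 min) then RNase A (37 °C, 60 min). DNA was isopropanol/NaCl precipitated overnight and run on a 2% agarose gel.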

The subject of test [2] is A549. The experiment in a line: Induction of apoptosis in human A549 cells assessed as DNA fragmentation at 25 ug/ml after 24 hrs by agarose gel electrophoresis. Type of test: functional, cell-based. In a few lines: as §1
Test [3] concerns A549. As to the kind of experiment: Induction of apoptosis in human A549 cells at 25 ug/ml after 24 hrs by propidium iodide/FITC staining-based confocal laser scanning microscopy. Format: functional, cell-based. In a few lines:
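Cells were exposed to compound or untreated for 24 h, washed twice in 0.01 M PBS and suspended in binding buffer. They were stained with FITC and PI for 30 min at 4 °C in the dark, pelleted and smeared. Fluorescence was viewed at once by confocal laser scanning microscopy at 400× magnification.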

In test [4] the test system is A549. The experiment in a line: Cytotoxicity against human A549 cells at 100 ug/ml by MTT assay. Type of test: functional. The essentials:
(§2)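 A549 cells (NCIS Pune) grown in DMEM with 10% FBS, 2 mM L-glutamine, penicillin/streptomycin, pH 7.2. 5 × 10^5 cells were seeded with compound at 100, 50 or 25 per mL and kept at 37 °C, 5% CO2. MTT (1 mg/mL, 4 h) was added, formazan dissolved in DMSO and read at 540 nm. IC50 is the mean of three replicate experiments; Duncan test at P = 0.05.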

The test system of test [5] is A549. As to the kind of experiment: Cytotoxicity against human A549 cells at 50 ug/ml by MTT assay. Format: functional. The essentials:
as §2
On the technique in general: Tetrazolium dyes change colour on reduction, which living cells bring about.

Test [6] deals with A549. The experiment in a line: Cytotoxicity against human A549 cells by MTT assay. Format: functional, cell-based. The essentials: as §2
Test [7] deals with A549. The experiment in a line: Cytotoxicity against human A549 cells at 25 ug/ml by MTT assay. Type of test: functional. In a few lines: as §2

The source made the active and inactive calls. The calls are words filed in the database; no cut-off is given here.

Turning to `CN1C(=O)[C@@]2(c3ccccc31)N1CSCC1[C@H](c1ncc[nH]1)[C@@]2(C#N)C(=O)c1c[nH]c2ccccc12` (some centres not stated), the “growth inhibition (GI)” value in test [1] is “Active”. Further, the outcome in test [2] and in test [3] was Active. In test [4], this compound registered an inhibition at 100 µg/mL of 87.8%. Besides, the inhibition at 50 µg/mL in test [5] was determined as 75.1%. Also, the Activity result in test [6] is “Dose-dependent effect”. In test [7], at 25 µg/mL the inhibition was 64.8%.

Usually inhibition stands for how much of the control response was suppressed. A high value points to a strong effect.
